Data: ChEMBL document CHEMBL1125832, “Synthesis and dopaminergic activity of 3-substituted 1-(aminomethyl)-3,4-dihydro-5,6-dihydroxy-1H-2-benzopyrans: characterization of an auxiliary binding region in the D1 receptor” (J Med Chem, 1991)

Experiments:
Rattus norvegicus [1] = test: (§1) Rat rotation experiments were conducted to evaluate rational behavior of the rats by administering at a dose of […] subcutaneously; format: functional
Rattus norvegicus [2] = test: as §1; format: functional; remark: listed apart in the source
[3] = target: T1, 5-hydroxytryptamine receptor 1A (Rattus norvegicus, UniProt P19327); test: Binding affinity was evaluated by using [3H]8-OH-DPAT radioligand by using competitive binding assay on 5-hydroxytryptamine 1A receptor
T1 sequence (P19327 whole entry): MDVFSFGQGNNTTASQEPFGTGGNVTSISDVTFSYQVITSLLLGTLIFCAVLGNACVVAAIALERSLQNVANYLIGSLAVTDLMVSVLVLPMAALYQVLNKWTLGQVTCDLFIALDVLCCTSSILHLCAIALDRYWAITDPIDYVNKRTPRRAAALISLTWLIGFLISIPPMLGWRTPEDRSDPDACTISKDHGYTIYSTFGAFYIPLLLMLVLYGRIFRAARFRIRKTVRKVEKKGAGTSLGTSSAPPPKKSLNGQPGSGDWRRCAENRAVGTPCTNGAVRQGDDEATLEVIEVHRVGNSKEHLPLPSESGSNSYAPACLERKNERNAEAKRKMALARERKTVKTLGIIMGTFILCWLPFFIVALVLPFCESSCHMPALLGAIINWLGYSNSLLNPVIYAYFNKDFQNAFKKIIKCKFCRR
Method in brief: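 Rat anterior cortex membranes, pelleted and preincubated 30 min at 37 °C in 50 mM Tris-HCl pH 7.7, 4 mM CaCl2, 10 μM pargyline. Label [3H]8-OH-DPAT, 800 pM final; nonspecific binding with 10 μM spiroxatrine. Ki derived from IC50 by Cheng-Prusoff; mean with SEM range.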

Rattus norvegicus [4] = test: Rat rotation experiments were conducted to evaluate rational behavior of the rats by administering at a dose of […] oral; format: functional
Rattus norvegicus [5] = test: as §1; format: functional; remark: listed apart in the source
Rattus norvegicus [6] = test: Rat rotation experiments were conducted to evaluate rational behavior of the rats by administering at a dose of 4.1 umol/kg subcutaneously; format: functional
Method in brief: (§2)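 Rats with unilateral 6-hydroxydopamine lesions of the nigrostriatal bundle. Compound given subcutaneously or orally at the stated dose. Net contralateral rotations counted over 2 h after dosing and reported as mean ± SEM; negative values indicate ipsilateral turning.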

Rattus norvegicus [7] = test: Rat rotation experiments were conducted to evaluate rational behavior of the rats by administering at a dose of 40 umol/kg oral; format: functional; method in brief: as §2
Rattus norvegicus [8] = test: Rat rotation experiments were conducted to evaluate rational behavior of the rats by administering at a dose of 0.2 umol/kg subcutaneously; format: functional; method in brief: as §2

With `C=CCNC[C@@H]1OC(C2CCCCC2)Cc2c1ccc(O)c2O` (stereo partly drawn) as the compound, how does the Activity (Rattus norvegicus [1]) read?
The Activity was 1056.

How did the Activity (Rattus norvegicus [2]) turn out when `CC(C)(C)C1Cc2c(ccc(O)c2O)[C@H](CN)O1` (stereo partly drawn) was run?
The Activity was 671.

And the Ki [3]?
Its Ki is over 20 µM.

And the Activity (Rattus norvegicus [4])?
Its Activity is 932.

What about the Activity (Rattus norvegicus [5]) of the same compound?
The Activity was 661.

Which results are given for `NC[C@@H]1OC(c2ccccc2)Cc2c1ccc(O)c2O` (stereo partly drawn)?
Activity (Rattus norvegicus [6]): 1554; Activity (Rattus norvegicus [7]): 1066

For `NC[C@@H]1O[C@H](c2ccccc2)Cc2c1ccc(O)c2O`, which Activity (Rattus norvegicus [8]) is on record?
Its Activity is 348.
